Measured values from PMC3923119 (Osteoporosis International, 2013).
Read-outs that look alike come from different tables or passages of the source.

How the values were obtained:
[1] = tested on: postmenopausal women with osteoporosis; test: Changes in calcium metabolism; format: in vivo, human
Outline: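 Weekly s.c. 56.5 μg test compound for 24 weeks, in osteoporotic women aged 60–79 on calcium/vitamin D/magnesium supplements. Blood was drawn in weeks 0, 4, 12 and 24, with 0 h sampling at 0800 before dosing and further samples over 24 h. Corrected serum Ca and intact PTH (electrochemiluminescence immunoassay) are given as means±SE versus 0 h or week 0, paired t test.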

[2] = tested on: postmenopausal women with osteoporosis; test: Changes in bone turnover markers; format: in vivo, human
Outline: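 Women aged 60–79 received 56.5 μg test compound s.c. weekly for 24 weeks. In weeks 0, 4, 12 and 24, dosing followed 0 h sampling at 0800, with serum/urine taken at 0, 2, 4, 6, 8, 12 and 24 h. Osteocalcin was measured by IRMA, P1NP by RIA, urinary NTX by ELISA, plus urinary DPD. Read-outs were mean (±SE) percent change from 0 h or week 0, paired t test.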

[3] = tested on: postmenopausal women with osteoporosis; test: Adverse events; format: in vivo, human; conditions: 56.5 μg once weekly for 24 weeks
Outline: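 Japanese postmenopausal women with osteoporosis, aged 60–79, at four centres. Test compound (PTH peptide) 56.5 μg given s.c. weekly for 24 weeks, with daily calcium 610 mg, vitamin D 400 IU and magnesium 30 mg. Physicians recorded adverse events and classified them by MedDRA 12.0 system organ class.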

[4] = tested on: healthy postmenopausal women; conditions: day 7 after single injection of 56.5 μg; cited from earlier work
[5] = daily teriparatide, cited from earlier work
[6] = cited from earlier work
[7] = after 24 weeks, 56.5 μg once weekly
[8] = at 4 weeks, 56.5 μg once weekly, mean percent change, significant

What does the source list for `CC[C@H](C)[C@H](NC(=O)[C@H](CCC(=O)O)NC(=O)[C@H](CO)NC(=O)[C@@H](NC(=O)[C@@H](N)CO)C(C)C)C(=O)N[C@@H](CCC(N)=O)C(=O)N[C@@H](CC(C)C)C(=O)N[C@@H](CCSC)C(=O)N[C@@H](Cc1cnc[nH]1)C(=O)N[C@@H](CC(N)=O)C(=O)N[C@@H](CC(C)C)C(=O)NCC(=O)N[C@@H](CCCCN)C(=O)N[C@@H](Cc1cnc[nH]1)C(=O)N[C@@H](CC(C)C)C(=O)N[C@@H](CC(N)=O)C(=O)N[C@@H](CO)C(=O)N[C@@H](CCSC)C(=O)N[C@@H](CCC(=O)O)C(=O)N[C@@H](CCCN=C(N)N)C(=O)N[C@H](C(=O)N[C@@H](CCC(=O)O)C(=O)N[C@@H](Cc1c[nH]c2ccccc12)C(=O)N[C@@H](CC(C)C)C(=O)N[C@@H](CCCN=C(N)N)C(=O)N[C@@H](CCCCN)C(=O)N[C@@H](CCCCN)C(=O)N[C@@H](CC(C)C)C(=O)N[C@@H](CCC(N)=O)C(=O)N[C@@H](CC(=O)O)C(=O)N[C@H](C(=O)N[C@@H](Cc1cnc[nH]1)C(=O)N[C@@H](CC(N)=O)C(=O)N[C@@H](Cc1ccccc1)C(=O)O)C(C)C)C(C)C` [teriparatide, Human parathyroid hormone (PTH) 1–34]?
serum corrected Ca level during the 24 week dosage period ([1]; 0 h values at 4 and 24 weeks versus 0 weeks, 56.5 μg once weekly, paired t test): decreased significantly; intact PTH level during the dosage period of 24 weeks ([1]; 0 h values at 12 and 24 weeks versus 0 weeks, 56.5 μg once weekly, paired t test): decreased significantly; serum intact PTH minimum concentration ([1]; at 2 or 6 h after 56.5 μg injection, range of means over data collection weeks): 25.6 to 28.3 pg/mL; serum P1NP change after 24 weeks [2, 7]: did not increase significantly; serum osteocalcin change after 24 weeks [2, 7]: increased significantly; urinary DPD maximum value, 24 h percent change from 0 h ([2]; at 2 or 4 h after 56.5 μg injection, range of means over data collection weeks): 29.5 to 31.6%; urinary NTX maximum value, 24 h percent change from 0 h ([2]; at 4 or 6 h after 56.5 μg injection, range of means over data collection weeks): 41.2 to 67.4%; urinary DPD decrease from baseline (0 h values) ([2]; at 4 weeks, 56.5 μg once weekly, mean percent change): 17.8%; serum P1NP increase from baseline (0 h values) [2, 8]: 19.9%; serum osteocalcin increase from baseline (0 h values) [2, 8]: 26.8%; urinary NTX decrease from baseline (0 h values) [2, 8]: 14.8%; serum P1NP minimum value, 24 h percent change from 0 h ([2]; at 6 h after 56.5 μg injection, range of means over data collection weeks): −15.1 to −22.3%; Hypercalcemia [3]: not observed; serious AEs ([3]; 28 subjects): No serious AEs were observed; NTX decrease [4]: 10%; P1NP increase [4]: 10%; osteocalcin increase [4]: 5%; bone formation marker increase ([5]; after 1 month): 105%; bone formation marker (serum PINP) increase ([5]; after 6 months): 218%; bone resorption marker (urinary NTX) increase ([5]; after 6 months): 58%; relative risk reduction in vertebral fractures ([6]; daily teriparatide): 65%; relative risk of non-vertebral fragility fracture ([6]; once-weekly teriparatide injection, 95 % CI, 0.24–1.84, p = 0.43): 0.67; relative risk reduction in vertebral fractures ([6]; once-weekly teriparatide): 80%
